Measurements published in the EternaBench riboswitch data.

Test system: MS2 coat protein
Experiment: apparent Kd, MS2 coat protein; higher = weaker binding; RNA-MaP array; FMN 200 µM where present
How it was run: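 The apparent Kd is the median of filtered binding-curve fits, one per cluster, to green signal normalised to red-channel RNA signal and control-cluster median Fmax. The clusters were on Illumina sequencing chips, and stalled E. coli RNA polymerase had transcribed the designs on them. Titration used SNAP-549-labelled MS2 coat protein from 0.7 or 1.5 nM, doubling to 3 µM, without and then with constant ligand, in 100 mM Tris-HCl pH 7.5, 80 mM KCl, 4 mM MgCl2, BSA, DTT, yeast tRNA and Tween-20.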

[1] = designed as: OFF switch for flavin mononucleotide, no ligand
[2] = ligand present: flavin mononucleotide, designed as: OFF switch for flavin mononucleotide
[3] = designed as: ON switch for flavin mononucleotide, no ligand
[4] = ligand present: flavin mononucleotide, designed as: ON switch for flavin mononucleotide

Row | Sequence | apparent Kd [1] | apparent Kd [2] | apparent Kd [3] | apparent Kd [4]
1 | ACCAAUGGAGGAUAUACAUGAGGAUCACCCAUGUAUAACCUACAUAGGUGAAAAUUAUGUAGAAGGCCAUUGGA | 14.6 nM | 13.4 nM | – | –
2 | GGUGGACAUGAGGAUCACCCAUGUGAGGAUAUCGGCUAUCUUCUCGCUGUCGGUUGCUCGAGAAGGCACAUUGU | 70.6 nM | 86.7 nM | – | –
3 | GUAACUUAUGUGAGGAUAUAUUAUGUCUUGGUGUAGUAGAAGGCACAUGAGGAUCACCCAUGUCCAAUUGGUCU | 229 nM | 457 nM | – | –
4 | GUCGUGCGGCUUUGCUGUACGAGUACAUGAGGAUCACCCAUGUAGGAUAUGGUUCGUUUUGCGUGCCAGAAGGGCGUGCGUUGU | 25.5 nM | 24.8 nM | – | –
5 | UUGGACGUCGUAGGAUAUGUAGGAUAUUCCUACAUGAGGAUCACCCAUGUUGACAUGGAAGAAGGACAGAAUGACGAUGUCCAU | – | – | 374 nM | 5.51 nM
6 | UGUCUGUCAGGAUAUCCAGAAGAGAAGAAAGUAAGAUGAGUGGAGAAGGGACAUGAGGAUCACCCAUGUAAUUA | 31 nM | 36.4 nM | – | –
7 | UCGACCGGCGCCGGUCGAACAUGAGGAUCACCCAUGUACUCCAGAAGGCCGCCCAAGAACGGAGUGGAGGAUAUGGAGGUUCUC | – | – | 77.1 nM | 22.3 nM
8 | ACAAAUGGAGGAUAUACAUGAGGAUCACCCAUGUAUAUCCUACAUGUGUGAUAAUCAUGUAGAAGGCCAUUUGA | 14 nM | 12.3 nM | – | –
9 | CCUAAGAAAGGAUAUACACCGGUGGGCCGCUGAAUUCAGCAACAUGAGGAUCACCCAUGUAGAAGGUUUAUGGG | 75.2 nM | 270 nM | – | –
10 | AAGAUACAUGAGGAUCACCCAUGUGAGGAUAUGUGUAUCCCUAAAAAAGUGUGGGACCACAGAAGGUACUUGGA | 61.7 nM | 55.4 nM | – | –
11 | UGUCCAUAGCAGAAGGACAUGAAUAAACAUGAAAACAUGAGGAUCACCCAUGUAGGAUAUGCUAUGGACUAAGAGCGAAAGCUC | 7.06 nM | 48.1 nM | – | –
12 | UUUAGUUGCGGGCAGGAUAUGUAUUAAAAUACAUGAGGAUCACCCAUGUGCGGGUGUAACACCCGACAGAAGGGCCAAUCGCGAC | – | – | 388 nM | 28.6 nM
13 | GGAUCGAAUGUGAGGAUAUACCUAUGGAUACAUAGGUAGAAGGCACAUGAGGAUCACCCAUGUUCCUACGGUCC | 81.7 nM | 680 nM | – | –
14 | AGUACUCAAAGAGUACGCGUAAGCACAUGAGGAUCACCCAUGUAGGAUAUGCUACUCAAAGAGUAGUAGAAGGACAUAUACCUC | 5.2 nM | 6.34 nM | – | –
15 | GGAAAUCAUGUAGGAUAUGCAUGGCGAAGCUACGCAGAAGGACAUGAGGAUCACCCAUGUUAGAGCGUCCGAGAAAGGAUGCAA | 43.2 nM | 250 nM | – | –
16 | CAAUAUAACACAGGAUAUGUCUCGUUUACAUGAGGAUCACCCAUGUCCGAAACAGAAGGGUGACCUGAUAUAGGACGUUAGGUG | – | – | 367 nM | 138 nM
17 | AAUAAACUCACAGGAUAUAGCAUAGGUCGCCUGAACUUACAGGCGACUAUGCUAGAAGGGUGACCACAUGAGGAUCACCCAUGU | – | – | 847 nM | 168 nM
18 | CUAGCAGAUGUAGGAUAUGCUCAGGAUAACUGAGCAGAAGGACAUGAGGAUCACCCAUGUAAAGUGUCUCUAAAUAACUGCUAG | 22.9 nM | 80.5 nM | – | –
19 | ACAAAUGGAGGAUAUACAUGAGGAUCACCCAUGUUUAUCCUACAUAUGUGAUACUCAUGUAGAAGGCCAUUUGA | 13.1 nM | 12.6 nM | – | –

Row | Sequence | apparent Kd [1] | apparent Kd [2] | apparent Kd [3] | apparent Kd [4]
20 | UUGGACGUCGUAGGAUAUGUAGGAUAUUCCUACAUGAGGAUCACCCAUGUUGACAUGGAAGAAGGACAGAAGGACGAUGUCCAU | – | – | 566 nM | 14.2 nM
21 | UGUGUGAGACAGGAUAUGCCGGAUGAAAGGCAGGUAGAAGGGUCUACAUGAGGAUCACCCAUGUGGCCGGUUGG | 17.4 nM | 18.7 nM | – | –
22 | GUCAGCUCGUGAGGAUAUACAACACUGCUUCGGCAGUGUAUGAAGAUCACAUGAGGAUCACCCAUGUAGAAGGCACGAGCUGAU | 9.93 nM | 176 nM | – | –
23 | AUAUAUAUUAGAGGAUAUGUGUUCAUGUUACAUGAGGAUCACCCAUGUUUAGGUUGAUUGAUCUUACAGAAGGCUAUACAAUGA | 97.2 nM | 78.5 nM | – | –
24 | AUCCGGCGUGUAGGAUAUGGAAAAGAUUAGGAACCAGAAGGACAUGAGGAUCACCCAUGUACAUGUAAACAGUCAUCACCGGAA | 11.4 nM | 28.6 nM | – | –
25 | AGAAACUACGAGAAGGACAUGUGGUCCUUCAAUUACAUGAGGAUCACCCAUGUAGGAUAUCGUAGUUUCAGGAUCGUGAGAUCA | 12.7 nM | 3.81 nM | – | –
26 | GCUUCACAUGAGGAUCACCCAUGUUUUCGGAGUCGAGGAUAUGGUCACUGUAAACAGUGGCCAGAAGGCGAGGAGC | – | – | 18.2 nM | 16.7 nM
27 | AUAUUGUGAGGAUAUGAACUUAGUAUCGAAAGUUACUAAGUUCAGAAGGCACAUGAGGAUCACCCAUGUUUCUC | 72.1 nM | 972 nM | – | –
28 | GAGACACAUGAGGAUCACCCAUGUGAGGAUAUCCGAAGGACCAAAUUAAGAAUUAAAGGGAGAAGGCACAUAAA | 27 nM | 25.9 nM | – | –
29 | CGAUAAUAUAGUUAUCCGUAACGGACAUGAGGAUCACCCAUGUAGGAUAUGUUACUCAACGAGUAACAGAAGGACAUGAGUCUU | 14.8 nM | 109 nM | – | –
30 | UUUUACAUAGGAUAUAGUUUGUUGUACAUGAGGAUCACCCAUGUUUUUGGUUGUGCUUUUCUAGAAGGAUGUUUCU | 47.7 nM | 41.7 nM | – | –
31 | AUUGAUGUUGAGGAUAUGCUUAUAUUUAUACUUGCAGAAGGCGAUACAUGAGGAUCACCCAUGUUCAUGGAAGU | 31.3 nM | 33.8 nM | – | –
32 | ACUUCACAUGAGGAUCACCCAUGUCAGGAUAUCCAGCACUAGCAGGCUCGCUCUUGAAGGAGAAGGGACGGGUA | 46.1 nM | 54.6 nM | – | –
33 | CGAUCACAUGUCAGGAUAUGCGAGCUUGUAUCGCCGUAGAAGGGACAUGAGGAUCACCCAUGUCCGAUCAUUCG | 28.3 nM | 52.1 nM | – | –
34 | CUUUGCGUUAGAGGAUAUAUUGUGUGUUACACAAUAGAAGGCUAAACAAACAUGAGGAUCACCCAUGUUGUCCAUGUCGUCGGC | – | – | 16.8 nM | 21 nM
35 | GGACAUGUCGUUUACAUGAGGAUCACCCAUGUCGAUGGACAUGAGGAUAUCGAUACGAAUCGUAUCGAGAAGGCAUGCAUGUCC | – | – | 42.8 nM | 18.5 nM
36 | UUGUUGUAUGUAGGAUAUGCAUAUUAUUAUUAUGCAGAAGGACAUGAGGAUCACCCAUGUGUAUUAUUAUUAUAUAUUAUAUAU | 25.5 nM | 44.1 nM | – | –
37 | ACAUGAGGAUCACCCAUGUUUUUUGGGUACUUUUGUUUCUGCAAGGAUAUGCAUUAUUUAUAUACGCAGAAGGUGCAUUACUUC | 573 nM | 708 nM | – | –
38 | AUGAGUAAAGCAGGAUAUCUAUUGUCUCAGUAACAUGAGGAUCACCCAUGUAGAGAAGGGCUUAGUCAUUCACUUCGGAGUUGU | 14.8 nM | 38 nM | – | –

Row | Sequence | apparent Kd [1] | apparent Kd [2] | apparent Kd [3] | apparent Kd [4]
39 | AGUGUGUGGCAGGAUAUGCGAUUUGUAGGUGUUGCAGAAGGGUCUACAUGAGGAUCACCCAUGUGUGCGGUUGA | 283 nM | 570 nM | – | –
40 | UGUGUGUGGCAGGAUAUGCCGGUCGUUGGUCGGGUAGAAGGGUCUACAUGAGGAUCACCCAUGUGGCCGGUUGG | 46.8 nM | 44 nM | – | –
41 | GGAUGACAAAGUCAUCCUAUUCGAACAUGAGGAUCACCCAUGUAGGAUAUGCUACUCAAAGAGUAGCAGAAGGACAUGUGCCUU | 32.6 nM | 178 nM | – | –
42 | GUCAUCAAUGAAGGAUAUCUAUGUCCAACAUGAGGAUCACCCAUGUUGAGGAUUACCUAUGUGUAGGAGAAGGUCAAUAUAACU | – | – | 8.01 nM | 6.91 nM
43 | UUUUAACAUGAGGAUCACCCAUGUGAGGAUAUCGAAAUUUAUAUUAAUAUUAAUAUAACGAGAAGGCACAUUUU | 52 nM | 70.2 nM | – | –
44 | UAAGAUUAUGUAGGAUAUGGUUAUCUAUGUCUAGUUACUAGACAUAGAUAACCAGAAGGACAUGAGGAUCACCCAUGUUGAAUG | 10.3 nM | 44.4 nM | – | –
45 | UUUUGGCAUGUAGGAUAUGGGUCCGAUUAGGAUUUAGAAGGACAUGAGGAUCACCCAUGUGCAUUUAAUUGGUCUUUUUUUUUU | 102 nM | 133 nM | – | –
46 | CGAUAACAUAGUUAUCCGUAACGGACAUGAGGAUCACCCAUGUAGGAUAUGUUACUAAACUAGUAACAGAAGGACAUGAGUCUU | – | 295 nM | – | –
47 | GUAGCAUGAUUAGGAUAUUCAGCGAGUAGAUUGACAUGAGGAUCACCCAUGUGGCGAAAGCCGAGGGAGAAGGGAUGAUGCUAC | – | – | 34.9 nM | 25 nM
48 | UCCUGAUUGAGAGGUAGGAGUGGUAGAAGGCGACCGGUGCCAGAUGACAUGAGGAUCACCCAUGUCGAGGAUAUACCACUGAAU | 7.38 nM | 12.4 nM | – | –
49 | AACGACUGAGGAUAUACAUGAGGAUCACCCAUGUAUUGAAAUACGUGCUUGGUCAACUGUAGAAGGCAGAAUAA | 15.7 nM | 40.6 nM | – | –
50 | AAAAGACAUGAGGAUCACCCAUGUGAAAACGUGCAAGGAUAUGUGUGGAAACCGUACUAUACAGAAGGUGUGUGUC | – | – | 32 nM | 41.8 nM
51 | UAUGUUGUUGUGAGGAUAUACUUUGUUUGACCGUAGUAGAAGGCACAUGAGGAUCACCCAUGUAGAUUUUUGGU | 9.74 nM | 13.6 nM | – | –
52 | GCCCAAUCCACUUCGGGCCCAGACAGAAGGGCACACGGUCUAAGUCACAUGAGGAUCACCCAUGUGCAGGAUAUGUCUCGACUC | 9.88 nM | 50.3 nM | – | –
53 | CCCGCGAUGUCAGGAUAUAGUCGGAGGUGCAGACUAGAAGGGACAUGAGGAUCACCCAUGUGCGUAAACAUUUGAAACCCAGGU | 16.5 nM | 33.1 nM | – | –
54 | CGCAGUACUUAGGUACUACACAUGAGGAUCACCCAUGUAUCACAGGAUAUGCAUGAUAUAUUCAGGCAGAAGGGUGAUCUUACC | – | – | 54.5 nM | 130 nM
55 | UGAAAUCAUGUAGGAUAUGCAUGGCGAAGCUACGCAGAAGGACAUGAGGAUCACCCAUGUUAUAGCUACCAAGUUAGGUGGCAA | 155 nM | 138 nM | – | –
56 | UGAACUUCAGAGAAGGUCGAACGGCAACGAUUCGAAGGAUAUCUGGAAACAUGAGGAUCACCCAUGUAACCGGGUGGAUGUCCU | 43.3 nM | 182 nM | – | –
